From ChEMBL document CHEMBL1125883, “Thromboxane receptor antagonism combined with thromboxane synthase inhibition. 1. (+/-)-(3-pyridinylbicycloheptyl)alkanoic acids” (J Med Chem, 1991)
pIC50: −log10 of the molar value.

What was measured:
Thromboxane-A synthase [1] = molecular target: T1, Thromboxane-A synthase (Homo sapiens, UniProt P24557); test: In vitro inhibition of thromboxane synthase using [14C]arachidonic acid
T1 sequence (P24557 whole entry): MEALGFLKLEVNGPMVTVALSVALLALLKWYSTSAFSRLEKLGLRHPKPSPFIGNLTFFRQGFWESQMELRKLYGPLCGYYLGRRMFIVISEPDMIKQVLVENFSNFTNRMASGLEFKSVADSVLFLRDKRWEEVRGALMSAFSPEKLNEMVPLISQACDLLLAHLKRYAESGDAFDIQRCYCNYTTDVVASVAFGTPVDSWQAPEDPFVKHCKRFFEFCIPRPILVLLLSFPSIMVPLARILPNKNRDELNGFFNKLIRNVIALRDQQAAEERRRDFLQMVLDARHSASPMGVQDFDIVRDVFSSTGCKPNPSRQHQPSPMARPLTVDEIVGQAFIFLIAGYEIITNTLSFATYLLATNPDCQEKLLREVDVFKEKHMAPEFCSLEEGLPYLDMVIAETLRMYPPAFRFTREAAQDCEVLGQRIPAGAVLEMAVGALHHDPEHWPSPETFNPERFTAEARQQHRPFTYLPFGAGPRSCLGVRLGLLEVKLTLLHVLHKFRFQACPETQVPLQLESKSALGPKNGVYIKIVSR
Procedure, shortened: (§1)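 Human platelet microsomal preparation incubated with [14C]arachidonic acid; thromboxane synthase activity read as TxB2 formation; IC50 determined.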

Homo sapiens [2] = organism: Homo sapiens; test: In vitro inhibition of U 46619 induced aggregation of washed human platelets; format: functional
Homo sapiens [3] = organism: Homo sapiens; test: In vitro inhibition of U 46619 induced aggregation of human PRP; format: functional, organism-based
Canis familiaris = organism: Canis familiaris; test: In vitro inhibition of U 46619 induced contraction of dog saphenous vein; format: functional; conditions: Canis lupus familiaris, read-out: pA2 (converted)
Procedure, shortened: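 Dog saphenous vein rings 2-3 mm in modified Krebs buffer with 1.0 μM indomethacin, 95% O2/5% CO2, 37 °C, 2.0 g preload, isometric tension.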

Thromboxane-A synthase [4] = molecular target: T1, Thromboxane-A synthase; test: In vitro inhibition of Thromboxane synthase using [14C]arachidonic acid […]; procedure, shortened: as §1

| Structure (SMILES) | pIC50 (Thromboxane-A synthase [1]) | pIC50 (Homo sapiens [2]) | pIC50 (Homo sapiens [3]) | pIC50 (Thromboxane-A synthase [4]) | Kb (Canis familiaris) [µM] |
| --- | --- | --- | --- | --- | --- |
| O=C(O)CCCCCC[C@@H]1C2CCC(C2)C1c1cccnc1 (some centres not stated) | 6.90 | 5.01 | – | – | – |
| O=C(O)CCCCCC[C@H]1C2CCC(C2)[C@H]1c1cccnc1 (some centres not stated) | 8.15 | 4.89 | – | – | – |
| O=C(O)CCCCCC[C@@H]1C2CCC(C2)[C@@H]1c1cccnc1 (some centres not stated) | 7.27 | 5.14 | – | – | – |
| O=C(O)CCCC/C=C\C[C@@H]1C2CCC(C2)C1c1cccnc1 (some centres not stated) | – | – | – | 6.78 | – |

Now from value to molecule, other results behind:

| pIC50 (Thromboxane-A synthase [1]) | pIC50 (Homo sapiens [2]) | pIC50 (Homo sapiens [3]) | pIC50 (Thromboxane-A synthase [4]) | Structure (SMILES) | Kb (Canis familiaris) [µM] |
| --- | --- | --- | --- | --- | --- |
| 6.10 | 5.82 | – | – | O=C(O)CCC/C=C\C[C@@H]1C2CCC(C2)[C@@]1(CCCCCc1ccccc1)c1cccnc1 (some centres not stated) | – |
| 6.47 | 7.52 | 4.96 | – | O=C(O)CC/C=C\C[C@@]1(c2cccnc2)C2CCC(C2)[C@H]1CNS(=O)(=O)c1ccc(Cl)cc1 (some centres not stated) | 0.00324 |
| – | 5.89 | 5.55 | 8.52 | O=C(O)CCCCO/N=C(/c1cccnc1)c1cccc(C(F)(F)F)c1 [RIDOGREL] | 0.447 |
